Measurements collected from several papers.
Each line is one published result; the experiments were not run side by side.
Target: Mitogen-activated protein kinase 12 (MAPK12, Homo sapiens, UniProt P53778)
Sequence (P53778 1-367, as in one of the studies): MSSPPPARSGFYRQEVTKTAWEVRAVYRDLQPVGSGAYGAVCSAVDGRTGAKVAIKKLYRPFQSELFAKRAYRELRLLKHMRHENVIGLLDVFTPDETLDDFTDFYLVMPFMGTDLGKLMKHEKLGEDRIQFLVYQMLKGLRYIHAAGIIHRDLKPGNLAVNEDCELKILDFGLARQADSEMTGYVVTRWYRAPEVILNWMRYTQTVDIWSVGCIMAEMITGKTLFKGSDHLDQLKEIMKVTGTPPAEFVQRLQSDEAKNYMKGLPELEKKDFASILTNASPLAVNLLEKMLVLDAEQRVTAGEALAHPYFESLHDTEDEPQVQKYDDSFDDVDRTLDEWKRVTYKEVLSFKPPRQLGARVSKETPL

Cc1cnc(NC2CCOCC2)nc1-n1cnc(C(=O)NC(CN)c2cc(F)cc(Cl)c2)c1 (stereo not shown) — remaining activity (enzyme activity, inhibitor, radiometric; 1 µM): 48%
Cc1nccc(COC(=O)N2C[C@@H]3[C@@H](CNC(=O)c4ccc5[nH]nnc5c4)[C@@H]3C2)n1 — remaining binding (cell-free assay, competition with immobilised ligand; 1 µM): 79%
Nc1nc(NC2CCCCC2)sc1C(=O)c1ccccc1 — remaining activity (enzyme activity, inhibitor; 10 µM): 71%
CCCS(=O)(=O)Nc1ccc(F)c(C(=O)c2c[nH]c3ncc(-c4ccc(Cl)cc4)cc23)c1F — inhibition (enzyme activity, inhibitor; 1 µM): < 10%
O=C(Nc1cccnn1)N1CCC(=Cc2cccc(Oc3ccc(C(F)(F)F)cn3)c2)CC1 — remaining binding (cell-free assay, competition with immobilised ligand; 1 µM): 100%
CCN(CC)CCNC(=O)c1c(C)[nH]c(/C=C2\C(=O)Nc3ccc(F)cc32)c1C — inhibition (enzyme activity, inhibitor; 10 µM): -3%
CC(=O)C1=C(C)N(c2cccc(C(F)(F)F)c2)C(=O)N[C@@H]1c1ccc(C#N)nc1 — remaining binding (cell-free assay, competition with immobilised ligand; 1 µM): 77.4%
Cc1ccc(Nc2nccc(N(C)c3ccc4c(C)n(C)nc4c3)n2)cc1S(N)(=O)=O — inhibition (enzyme activity, inhibitor; 0.3 µM): -5%
O=C(Nc1cnn(-c2csc(C(=O)NC3COC3)c2)c1)Nc1c(F)cccc1Cl — remaining activity (enzyme activity, inhibitor; 5 µM): 98.3%
Nc1nc(Nc2ccccc2)sc1C(=O)c1c(F)cccc1F — remaining activity (enzyme activity, inhibitor; 10 µM): 77%
CN1CC(Oc2cnc(C#N)cc2-c2ccn3nc(NC(=O)C4CC4)cc3c2)C1 — inhibition (enzyme activity, inhibitor; 1 µM): -1%
Oc1cccc(-c2nc(N3CCOCC3)c3oc4ncccc4c3n2)c1 — remaining activity (enzyme activity, inhibitor; 10 µM): 76%
CC(C)(O)[C@H]1CC[C@H](Nc2ccc3ncc(-c4cccc(C(F)(F)F)c4)n3n2)CC1 — remaining activity (enzyme activity, inhibitor; 1 µM): 93.8%
CNC(=O)Nc1ccc2c(c1)CC[C@@]21OC(=O)N(CC(=O)N(Cc2ccc(F)cc2)[C@@H](C)C(F)(F)F)C1=O — remaining binding (cell-free assay, competition with immobilised ligand; 1 µM): 63%
COc1cc(Nc2cnc(C#N)c(O[C@H](C)CN(C)C)n2)ncc1-c1cnn(C)c1 — remaining activity (enzyme activity, inhibitor, radiometric; 10 µM): 109%
N#CCCc1ccc2c(c1)-c1[nH]c3ccc([N+](=O)[O-])cc3c1CC(=O)N2 — remaining signal (cell-free assay; 0.5 µM): 98.9%
Cn1nc(C(F)(F)F)cc1-c1cnc(N2CCc3cc(S(=O)(=O)Nc4c(F)cc(Cl)cc4F)cc(N4CCCC4=O)c32)nc1 — remaining binding (cell-free assay, competition with immobilised ligand; 1 µM): 83%
Cc1cc(NC(=O)c2cccc3cc(-c4cccc5[nH]nc(N)c45)ccc23)ccc1F — activity vs control (enzyme activity, inhibitor; 0.1 µM): 83%
NS(=O)(=O)c1cc(NC(=O)Cc2ccccc2)ccc1Oc1cccc(Cl)c1 — remaining binding (cell-free assay, competition with immobilised ligand; 1 µM): 100%
CCCOc1ccc(OC)c(F)c1C(=O)c1ccc(C(=O)N[C@@H]2CNC[C@H]2NC(=O)c2ccc3[nH]ncc3c2)cc1 — remaining activity (enzyme activity, inhibitor; 10 µM): 97%
COc1cc2ncnc(Nc3ccc(Oc4ccccc4)cc3C)c2cc1OC — inhibition (enzyme activity, inhibitor; 1 µM): 4%
Oc1cccc(-c2nc(N3CCOCC3)c3oc4ncccc4c3n2)c1 — remaining signal (cell-free assay; 0.5 µM): 93.4%
Cc1c(NC(=O)c2cc(C(N)=O)nc3cc(F)ccc23)c(C(F)(F)F)nn1Cc1ccc(C(C)(C)C)cc1 — remaining binding (cell-free assay, competition with immobilised ligand; 1 µM): 56%
CCOc1cc(-c2nncn2C)ccc1Nc1ncc2cc(C)nc(NCC(C)(C)C)c2n1 — inhibition (enzyme activity, inhibitor, FRET; 1 µM): < 15%
CCC(=O)N[C@H]1CC[C@@H](C(=O)N(C)c2ccc(-c3nc4ccccc4o3)cc2)C1 — remaining binding (cell-free assay, competition with immobilised ligand; 1 µM): 67%
CC/C(=N\NC(=O)NCc1cccc(O)c1)c1ccc(O)c(C)c1O — inhibition (enzyme activity, inhibitor; 0.1 µM): -1.6%
CC(C)(C)c1nc(-c2cccc(NS(=O)(=O)c3c(F)cccc3F)c2F)c(-c2ccnc(N)n2)s1 — remaining activity (enzyme activity, inhibitor, radiometric; 1 µM): 102%
O=C1Nc2ccc(Cl)cc2C1=Cc1cc(Cl)c(O)c(Cl)c1 — remaining signal (cell-free assay; 0.5 µM): 90.5%
